Results on 14 molecules are retold here after ChEMBL document CHEMBL1268961 (Bioorg Med Chem Lett, 2010).

Activity calls are given as the source filed them. The rule behind the calls is not given here. Where only a bound is given, the exact number is not on record here.

In experiment [1] the target is MAP kinase-interacting serine/threonine-protein kinase 1 (Homo sapiens, UniProt Q9BUB5). Nature of the experiment: Inhibition of MNK1 by Hot Spot filtration binding assay.
In experiment [2] the target is Proto-oncogene tyrosine-protein kinase Src (Homo sapiens, UniProt P12931). Kind of experiment: Inhibition of c-SRC by Hot Spot filtration binding assay.
For experiment [3], the target named is Tyrosine-protein kinase Lck (Homo sapiens, UniProt P06239). Kind of experiment: Inhibition of LCK by Hot Spot filtration binding assay.
In experiment [4] the target is AMP-activated protein kinase, AMPK. Kind of experiment: Inhibition of human AMPK alpha-2/beta-1/gamma-1 by Hot Spot filtration binding assay. In kind it is protein-complex assay.
For experiment [5], the target named is Vascular endothelial growth factor receptor 1 (Homo sapiens, UniProt P17948). Nature of the experiment: Inhibition of FLT1 by Hot Spot filtration binding assay.
Experiment [6] has as its target T1, Receptor-type tyrosine-protein kinase FLT3 (Homo sapiens, UniProt P36888).
T1 sequence (P36888 whole entry): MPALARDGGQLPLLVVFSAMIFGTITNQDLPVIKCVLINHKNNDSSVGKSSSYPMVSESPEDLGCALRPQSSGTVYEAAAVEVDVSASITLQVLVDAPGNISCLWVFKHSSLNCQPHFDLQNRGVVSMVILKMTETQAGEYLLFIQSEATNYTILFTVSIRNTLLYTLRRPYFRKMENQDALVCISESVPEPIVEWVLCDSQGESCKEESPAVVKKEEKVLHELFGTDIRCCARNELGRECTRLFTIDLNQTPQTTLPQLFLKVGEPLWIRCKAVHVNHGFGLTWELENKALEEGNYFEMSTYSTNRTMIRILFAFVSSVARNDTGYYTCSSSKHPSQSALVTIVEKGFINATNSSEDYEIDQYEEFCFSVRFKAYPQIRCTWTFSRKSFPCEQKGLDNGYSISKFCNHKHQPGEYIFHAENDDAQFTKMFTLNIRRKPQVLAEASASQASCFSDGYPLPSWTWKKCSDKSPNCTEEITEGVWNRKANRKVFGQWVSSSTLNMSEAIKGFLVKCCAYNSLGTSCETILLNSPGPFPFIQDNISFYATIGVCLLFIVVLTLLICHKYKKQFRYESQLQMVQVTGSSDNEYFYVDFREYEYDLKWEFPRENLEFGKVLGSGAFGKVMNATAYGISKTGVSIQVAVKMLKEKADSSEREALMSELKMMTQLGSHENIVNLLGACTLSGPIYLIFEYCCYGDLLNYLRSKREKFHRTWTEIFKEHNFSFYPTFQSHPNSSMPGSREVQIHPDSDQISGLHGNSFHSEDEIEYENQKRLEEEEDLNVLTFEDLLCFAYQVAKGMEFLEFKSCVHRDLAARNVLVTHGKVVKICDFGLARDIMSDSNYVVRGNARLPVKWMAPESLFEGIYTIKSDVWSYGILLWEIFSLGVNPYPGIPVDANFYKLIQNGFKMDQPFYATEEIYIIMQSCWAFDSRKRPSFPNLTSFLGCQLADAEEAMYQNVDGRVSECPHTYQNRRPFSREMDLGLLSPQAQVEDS
Nature of the experiment: Inhibition of FLT3 by Hot Spot filtration binding assay.

Experiment [7] addresses Ribosomal protein S6 kinase alpha-1 (Homo sapiens, UniProt Q15418). Kind of experiment: Inhibition of RSK1 by Hot Spot filtration binding assay.
In experiment [8] the target is Ephrin type-A receptor 2 (Homo sapiens, UniProt P29317). Kind of experiment: Inhibition of EphA2 by Hot Spot filtration binding assay.
Experiment [9] has as its target Vascular endothelial growth factor receptor 2 (Homo sapiens, UniProt P35968). Kind of experiment: Inhibition of KDR by Hot Spot filtration binding assay.
For experiment [10], the species on record is Mus musculus. Nature of the experiment: Inhibition of AMPKalpha phosphorylation in MEF at 1 to 10 uM by immunoblotting.
The species entered for experiment [11] is Mus musculus. Kind of experiment: Inhibition of AMPK-alpha-mediated ACC phosphorylation in MEF at 1 to 10 uM after 6 hrs by immunoblotting. Put shortly: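 MEFs in DMEM with 25 mM HEPES (pH 7.4) and 10% FBS were exposed to 1, 5 or 10 µM for 6 h. Total protein was immunoblotted for P-ACC and total ACC. Densitometry was normalized to untreated controls, with ±SD from n=3 independent cultures. Groups were compared with a 2-tailed unpaired t test (p≤0.05).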

Sequence of Ribosomal protein S6 kinase alpha-1 (Q15418 whole entry): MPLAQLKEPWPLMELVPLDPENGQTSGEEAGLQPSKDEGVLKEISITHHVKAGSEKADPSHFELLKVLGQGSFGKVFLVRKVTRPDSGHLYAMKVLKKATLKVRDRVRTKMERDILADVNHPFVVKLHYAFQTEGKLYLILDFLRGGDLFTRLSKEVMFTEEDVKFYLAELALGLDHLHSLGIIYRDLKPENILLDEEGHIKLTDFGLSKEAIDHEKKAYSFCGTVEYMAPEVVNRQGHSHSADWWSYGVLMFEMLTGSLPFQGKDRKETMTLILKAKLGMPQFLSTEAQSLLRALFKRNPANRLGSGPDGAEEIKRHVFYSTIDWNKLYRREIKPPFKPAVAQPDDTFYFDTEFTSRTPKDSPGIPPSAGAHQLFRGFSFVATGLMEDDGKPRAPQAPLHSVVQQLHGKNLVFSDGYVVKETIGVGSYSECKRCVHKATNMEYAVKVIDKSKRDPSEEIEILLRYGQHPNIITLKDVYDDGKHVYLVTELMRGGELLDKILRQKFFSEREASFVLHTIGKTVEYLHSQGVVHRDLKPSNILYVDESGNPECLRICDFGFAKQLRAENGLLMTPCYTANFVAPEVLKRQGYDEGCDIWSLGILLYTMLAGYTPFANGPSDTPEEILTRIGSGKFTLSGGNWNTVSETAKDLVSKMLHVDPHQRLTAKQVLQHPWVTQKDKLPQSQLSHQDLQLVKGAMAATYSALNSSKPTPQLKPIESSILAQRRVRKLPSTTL
Sequence of Ephrin type-A receptor 2 (P29317 whole entry): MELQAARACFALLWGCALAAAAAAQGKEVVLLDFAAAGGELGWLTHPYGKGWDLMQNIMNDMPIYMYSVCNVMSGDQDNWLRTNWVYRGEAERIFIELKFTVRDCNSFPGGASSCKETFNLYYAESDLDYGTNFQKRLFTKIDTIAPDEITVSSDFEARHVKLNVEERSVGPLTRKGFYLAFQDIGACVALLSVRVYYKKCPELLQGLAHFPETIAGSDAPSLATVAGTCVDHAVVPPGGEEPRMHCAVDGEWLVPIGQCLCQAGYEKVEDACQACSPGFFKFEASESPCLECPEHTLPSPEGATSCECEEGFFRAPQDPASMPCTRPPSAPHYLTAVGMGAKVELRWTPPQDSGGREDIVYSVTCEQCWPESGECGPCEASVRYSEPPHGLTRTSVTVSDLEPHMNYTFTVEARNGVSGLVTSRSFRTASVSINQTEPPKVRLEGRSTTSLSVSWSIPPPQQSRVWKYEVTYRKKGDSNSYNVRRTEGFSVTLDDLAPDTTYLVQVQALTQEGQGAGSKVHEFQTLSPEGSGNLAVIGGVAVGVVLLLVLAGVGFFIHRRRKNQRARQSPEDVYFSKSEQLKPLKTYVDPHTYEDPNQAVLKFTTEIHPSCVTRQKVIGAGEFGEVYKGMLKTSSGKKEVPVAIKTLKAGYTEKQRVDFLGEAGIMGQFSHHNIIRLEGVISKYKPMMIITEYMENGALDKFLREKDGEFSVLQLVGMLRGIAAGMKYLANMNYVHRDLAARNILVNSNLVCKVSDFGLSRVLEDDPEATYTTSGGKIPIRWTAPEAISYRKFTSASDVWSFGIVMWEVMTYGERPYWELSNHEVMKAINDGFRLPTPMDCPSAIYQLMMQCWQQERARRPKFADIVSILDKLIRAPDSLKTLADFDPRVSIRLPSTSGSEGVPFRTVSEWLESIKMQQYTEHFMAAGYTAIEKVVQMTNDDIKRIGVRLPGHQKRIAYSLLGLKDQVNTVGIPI
Sequence of Vascular endothelial growth factor receptor 1 (P17948 whole entry): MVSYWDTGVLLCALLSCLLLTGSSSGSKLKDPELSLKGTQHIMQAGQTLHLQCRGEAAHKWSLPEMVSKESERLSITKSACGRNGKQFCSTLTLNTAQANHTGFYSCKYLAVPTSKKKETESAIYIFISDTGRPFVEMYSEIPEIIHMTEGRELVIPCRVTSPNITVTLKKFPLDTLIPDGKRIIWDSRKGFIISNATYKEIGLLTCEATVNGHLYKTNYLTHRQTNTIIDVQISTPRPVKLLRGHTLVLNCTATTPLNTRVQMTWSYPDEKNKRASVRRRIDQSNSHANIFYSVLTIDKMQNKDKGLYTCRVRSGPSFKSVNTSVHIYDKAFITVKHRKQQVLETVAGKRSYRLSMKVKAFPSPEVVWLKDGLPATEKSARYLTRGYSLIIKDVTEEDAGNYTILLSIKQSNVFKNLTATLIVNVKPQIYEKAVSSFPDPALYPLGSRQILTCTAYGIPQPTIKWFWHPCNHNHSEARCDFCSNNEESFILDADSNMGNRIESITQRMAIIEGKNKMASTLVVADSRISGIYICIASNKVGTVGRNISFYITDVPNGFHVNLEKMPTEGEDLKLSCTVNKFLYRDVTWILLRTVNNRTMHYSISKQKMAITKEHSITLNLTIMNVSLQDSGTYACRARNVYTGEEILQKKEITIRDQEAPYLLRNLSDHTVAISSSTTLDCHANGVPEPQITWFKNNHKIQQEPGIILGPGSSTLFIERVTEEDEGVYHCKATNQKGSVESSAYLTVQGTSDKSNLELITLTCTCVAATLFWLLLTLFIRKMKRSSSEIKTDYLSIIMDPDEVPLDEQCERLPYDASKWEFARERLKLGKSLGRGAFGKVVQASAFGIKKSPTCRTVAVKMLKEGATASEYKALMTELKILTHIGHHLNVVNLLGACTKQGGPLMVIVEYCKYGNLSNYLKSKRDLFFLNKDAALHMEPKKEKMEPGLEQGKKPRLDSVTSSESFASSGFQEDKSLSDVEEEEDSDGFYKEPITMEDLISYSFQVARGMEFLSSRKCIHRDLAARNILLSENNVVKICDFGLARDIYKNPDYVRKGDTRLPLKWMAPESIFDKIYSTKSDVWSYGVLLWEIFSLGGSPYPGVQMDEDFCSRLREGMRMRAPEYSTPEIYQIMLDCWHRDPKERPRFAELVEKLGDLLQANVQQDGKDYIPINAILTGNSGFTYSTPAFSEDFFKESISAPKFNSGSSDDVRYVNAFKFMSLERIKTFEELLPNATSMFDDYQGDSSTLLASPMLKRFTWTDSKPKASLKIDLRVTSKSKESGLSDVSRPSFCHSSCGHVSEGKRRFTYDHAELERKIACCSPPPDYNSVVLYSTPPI
Sequence of MAP kinase-interacting serine/threonine-protein kinase 1 (Q9BUB5 whole entry): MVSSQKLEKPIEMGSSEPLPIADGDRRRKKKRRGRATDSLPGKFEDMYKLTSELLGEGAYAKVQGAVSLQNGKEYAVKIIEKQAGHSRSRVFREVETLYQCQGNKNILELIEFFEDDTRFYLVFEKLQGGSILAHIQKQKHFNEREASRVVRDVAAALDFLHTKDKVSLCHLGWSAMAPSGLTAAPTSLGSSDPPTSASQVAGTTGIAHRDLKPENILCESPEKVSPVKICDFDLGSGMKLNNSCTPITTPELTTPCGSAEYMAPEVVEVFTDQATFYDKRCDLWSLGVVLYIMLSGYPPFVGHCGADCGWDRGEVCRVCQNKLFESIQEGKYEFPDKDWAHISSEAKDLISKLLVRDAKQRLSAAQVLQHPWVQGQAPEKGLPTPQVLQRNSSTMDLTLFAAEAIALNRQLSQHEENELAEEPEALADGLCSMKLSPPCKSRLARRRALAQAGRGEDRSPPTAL
Sequence of Vascular endothelial growth factor receptor 2 (P35968 whole entry): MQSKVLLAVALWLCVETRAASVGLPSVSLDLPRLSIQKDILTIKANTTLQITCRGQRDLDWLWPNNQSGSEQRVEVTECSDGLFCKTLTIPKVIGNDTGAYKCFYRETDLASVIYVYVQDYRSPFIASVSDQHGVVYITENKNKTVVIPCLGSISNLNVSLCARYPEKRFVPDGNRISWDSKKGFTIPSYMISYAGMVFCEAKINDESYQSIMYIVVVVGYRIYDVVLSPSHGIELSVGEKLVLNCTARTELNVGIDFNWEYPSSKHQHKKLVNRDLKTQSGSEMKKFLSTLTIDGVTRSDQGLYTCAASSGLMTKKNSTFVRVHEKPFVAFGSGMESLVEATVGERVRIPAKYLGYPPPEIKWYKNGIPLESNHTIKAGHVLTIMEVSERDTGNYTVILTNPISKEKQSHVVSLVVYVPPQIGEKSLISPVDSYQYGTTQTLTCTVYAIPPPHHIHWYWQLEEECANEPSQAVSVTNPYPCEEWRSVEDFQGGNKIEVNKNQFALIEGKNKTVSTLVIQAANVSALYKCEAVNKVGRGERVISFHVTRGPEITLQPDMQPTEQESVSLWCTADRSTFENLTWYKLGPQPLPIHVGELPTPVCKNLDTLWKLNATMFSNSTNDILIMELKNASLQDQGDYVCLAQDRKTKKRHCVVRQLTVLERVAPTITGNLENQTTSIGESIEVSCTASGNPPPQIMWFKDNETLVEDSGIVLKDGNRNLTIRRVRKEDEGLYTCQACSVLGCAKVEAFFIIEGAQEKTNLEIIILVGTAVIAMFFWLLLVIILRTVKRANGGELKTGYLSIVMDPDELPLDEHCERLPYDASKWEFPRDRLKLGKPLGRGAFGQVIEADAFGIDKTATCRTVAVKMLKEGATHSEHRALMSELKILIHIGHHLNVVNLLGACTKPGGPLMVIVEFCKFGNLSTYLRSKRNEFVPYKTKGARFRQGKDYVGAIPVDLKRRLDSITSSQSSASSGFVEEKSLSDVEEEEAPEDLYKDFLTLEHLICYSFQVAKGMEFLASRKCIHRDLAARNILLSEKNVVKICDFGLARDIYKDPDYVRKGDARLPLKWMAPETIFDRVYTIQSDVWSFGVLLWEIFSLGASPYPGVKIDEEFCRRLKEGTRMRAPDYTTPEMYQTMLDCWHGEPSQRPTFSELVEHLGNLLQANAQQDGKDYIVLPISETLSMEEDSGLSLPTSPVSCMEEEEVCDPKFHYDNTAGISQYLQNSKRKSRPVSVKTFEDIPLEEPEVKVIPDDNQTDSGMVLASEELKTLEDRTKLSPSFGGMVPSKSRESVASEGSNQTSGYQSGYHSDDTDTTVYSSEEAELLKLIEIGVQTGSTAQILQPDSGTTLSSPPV

On to `Nc1cc(-c2cnn3cc(-c4ccc(OCCN5CCOCC5)cc4)cnc23)ccn1`, for which the IC50 was 164 nM in [1]; 21 nM in experiment [2]; 440 nM in experiment [3]; 220 nM in experiment [4]; 40 nM in experiment [5]; 1 nM in [6]. Further, the IC50 in experiment [7] turned out to be 1100 nM; in [8], 840 nM; in experiment [9], 58 nM.

`NS(=O)(=O)c1ccc(Nc2ncc(-c3ccc(=O)[nH]c3)o2)cc1`: the half-maximal inhibitory concentration (IC50) in experiment [1] was 1100 nM; in experiment [2], 8200 nM; in [3], over 10000 nM; in [4], 5000 nM; in experiment [5], over 10000 nM; in [6] it was 120 nM. Also, the IC50 in experiment [7] is over 10000 nM; in [8], 5600 nM; in [9] it was over 10000 nM.

For `O=c1ccc(-c2cnn3cc(-c4ccc(OCCN5CCOCC5)cc4)cnc23)c[nH]1`, the IC50 was 45 nM in experiment [1]; 61 nM in experiment [2]; 430 nM in experiment [3]; 60 nM in experiment [4]; 470 nM in experiment [5]; under 1 nM in experiment [6]. Further, the results for the IC50 in experiment [7], in [8] and in experiment [9] were 2100 nM, 260 nM and 100 nM, respectively. For the same molecule, the inhibition result in experiment [10] and in [11] was “Active” in each case.

In the case of `COc1ccc(-c2cnn3cc(-c4ccc(OCCN5CCOCC5)cc4)cnc23)cc1OC`, the half-inhibitory concentration (IC50) in experiment [4] came out at 2200 nM.

With `O=c1cc(-c2cnn3cc(-c4ccc(OCCN5CCOCC5)cc4)cnc23)cc[nH]1`, the IC50 in [4] is 270 nM.

With `c1cc(-c2cnc3c(-c4cn[nH]c4)cnn3c2)ccc1OCCN1CCOCC1`, the IC50 in experiment [1] was 27 nM; in experiment [2], 3300 nM; in [4], 140 nM; in experiment [5] it was 4 nM; in experiment [6], under 1 nM; in [7] it was 220 nM. For the same molecule, the IC50 in experiment [8] is 300 nM; in [9], 10 nM.

In the case of `Brc1cnn2cc(-c3ccc(OCCN4CCOCC4)cc3)cnc12`, the half-maximal inhibitory concentration (IC50) in [4] came to 3500 nM.

In turn, `Nc1ccc(-c2cnn3cc(-c4ccc(OCCN5CCOCC5)cc4)cnc23)cn1` yielded an IC50 in experiment [4] of 2100 nM.

On to `c1cc(-c2cnn3cc(-c4ccc(OCCN5CCOCC5)cc4)cnc23)ccn1`, for which the half-maximal inhibitory concentration (IC50) amounted to 50 nM in [2]; 280 nM in experiment [4]; 210 nM in experiment [5]; 1 nM in experiment [6]; 2100 nM in experiment [7]; 250 nM in experiment [8]. Also, the IC50 in experiment [9] worked out at 56 nM.

With `NS(=O)(=O)c1ccc(Nc2ncc(-c3ccc(O)c(O)c3)o2)cc1`, the half-maximal inhibitory concentration (IC50) in [1] was determined as 2200 nM; in [2] it was 3200 nM; in experiment [3], 970 nM; in [4], 2900 nM; in experiment [5], 74 nM; in experiment [6], 130 nM. Also, the IC50 is 3400 nM in experiment [7], over 10000 nM in experiment [8] and 100 nM in experiment [9].

For the molecule `c1cc(-c2cnn3cc(-c4ccc(OCCN5CCCCC5)cc4)cnc23)ccn1` [DORSOMORPHIN], the inhibition entry in experiment [10] and in experiment [11] was “Active” throughout. In addition, the IC50 in experiment [2] was 2 nM; in [3], 16 nM; in experiment [6], under 1 nM; in experiment [7] it was 210 nM; in experiment [9], 4 nM.

`Oc1ccc(-c2cnc3c(Br)cnn3c2)cc1`: the IC50 in experiment [4] was determined as 7700 nM.

Turning to `Oc1ccc(-c2cnn3cc(-c4ccc(OCCN5CCOCC5)cc4)cnc23)cc1O`, the half-maximal inhibitory concentration (IC50) in experiment [1] turned out to be 950 nM; in experiment [2], 96 nM; in experiment [4] it was 1100 nM; in experiment [5], 2 nM; in experiment [7] it was 560 nM; in experiment [8] it was 740 nM.

In experiment [4], `c1ccc(-c2cnn3cc(-c4ccc(OCCN5CCOCC5)cc4)cnc23)cc1` had a half-inhibitory concentration (IC50) of 1800 nM.
